Experimental data from ChEMBL document CHEMBL4261485, “Towards the rational design of novel drugs based on solubility, partitioning/distribution, biomimetic permeability and biological activity exemplified by 1,2,4-thiadiazole derivatives” (Medchemcomm, 2017).
Converted amounts (≈) assume the structure as drawn.

Experiments:
[1] = Permeability of compound at 5 mM using lipid layer at pH 7.4 at 298 K by spectrophotometric method; format: ADME; conditions: not told
[2] = Apparent permeability of compound at 5 mM using permeapad barrier at pH 7.4 at 298 K by spectrophotometric method; format: ADME; conditions: not told
Outline: (§1)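 Franz diffusion cell at 298 K (±0.1 K). The donor (lower) chamber held 8 ml of drug solution, approximately 5 mM, in phosphate buffer saline (74 mM phosphate, pH 7.3–7.4, 280–290 mOsm with NaCl). The acceptor chamber held 1.5 ml buffer. Barrier was Permeapad or the support layer alone, without phospholipids. Cumulative permeated moles per barrier area were plotted against time in seconds. Replicates were at least triplicate, and Papp is the mean of the replicates.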

[3] = 1-octanol/buffer partition co-efficient of compound in neutral form at pH 7.4 at 298 K after 24 hrs by shake flask method; format: physicochemical; conditions: pH 7.4, 24 h
[4] = Thermodynamic solubility of compound in buffer at 298 +/- 0.1 K after 24 hrs by shake flask method; format: physicochemical; conditions: read-out: Therm_solubility
Outline: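 Shake flask at 298 K (±0.1 K). Phosphate buffer pH 7.4 (I = 0.15 mol L−1) was stirred with solid for 24 h, an equilibration time chosen from kinetic plateau experiments. Aliquot was centrifuged 5 min at 298 K, then isothermally filtered (0.45 μm) and diluted. Concentration was read by UV spectrophotometry (200–400 nm). Value is the mean of at least three replicates.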

[5] = Permeability of compound at 5 mM using support layer at pH 7.4 at 298 K by spectrophotometric method; format: ADME; conditions: not told; outline: as §1
[6] = 1-hexane/buffer partition co-efficient of compound in neutral form at pH 7.4 at 298 K after 24 hrs by shake flask method; format: physicochemical; conditions: pH 7.4, 24 h
Rattus norvegicus = species on record: Rattus norvegicus; test: Modulation of glutamate receptor in synaptosomes of rat brain cortex assessed as change in glutamate-induced 45Ca2+ uptake (K43/21) after 5 mins by liquid scintillation counting method; format: subcellular; set-up: concentration or dose not given beside the values
Outline: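 Cortical synaptosomes (P2 fraction) from 9–10-day-old rats suspended in HEPES buffer pH 7.4 (NaCl, KCl, glucose; protein 1.5–2 mg mL−1), final Ca2+ 1.25 mM. 45Ca2+ uptake stimulated with 200 μM glutamate, 5 min at […]; stopped by GF/B filtration and three cold-buffer washes; beta counting. Uptake = stimulated minus unstimulated label, % of control; triplicate.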

[7] = 1-octanol/buffer distribution co-efficient, log D of compound at pH 7.4 at 298 K after 24 hrs by shake flask method; format: physicochemical
Outline: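 Shake flask. Buffer (pH 7.4) and 1-octanol were pre-saturated by vigorous mixing for 24 h at 298 K (±0.1 K) and then allowed to separate. Compound was dissolved in the buffer-saturated octanol as stock, then mixed with the octanol-saturated buffer for 24 h at 298 K. Both phases were quantified by UV spectrophotometry against calibration curves. D = Coct/Cbuf.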

[8] = 1-hexane/buffer distribution co-efficient, log D of compound at pH 7.4 at 298 K after 24 hrs by shake flask method; format: physicochemical; conditions: pH 7.4, 24 h

Row | Structure (SMILES) | Papp at 5000 µM [1] [×10⁻⁶ cm/s] | Papp at 5000 µM [2] [×10⁻⁶ cm/s] | K [3] | solubility thermodynamic at 24 h [4] [mM] | Papp at 5000 µM [5] [×10⁻⁶ cm/s] | K [6] | Activity (Rattus norvegicus) [%] | logD at 24 h [7] | logD [8]
1 | CC(Cc1nsc(Nc2ccc(Cl)cc2)n1)NC1CC(C)(C)NC(C)(C)C1 (configuration not stated) | 14.1 | 8.6 | 1.22 ×10⁴ No_unit | 3.72 (≈ 1520 µg/mL) | 21.9 | 73 | 172 | 0.262 | –
2 | CSc1cccc(Nc2nc(CC(C)O)ns2)c1 (configuration not stated) | – | – | 94 | – | – | 0.48 | 86.7 | 1.97 | –
3 | CC(Cc1nsc(Nc2ccc(Cl)c(Cl)c2)n1)NC1CC(C)(C)NC(C)(C)C1 (configuration not stated) | 26.1 | 9.8 | – | 7.45 (≈ 3300 µg/mL) | 15.7 | 72.3 | 305 | 1.1 | –
4 | Cc1ccc(Cl)cc1Nc1nc(CC(C)NC2CC(C)(C)NC(C)(C)C2)ns1 (configuration not stated) | 26.9 | 14.4 | 4.56 ×10⁴ No_unit | 4.86 (≈ 2050 µg/mL) | 30.8 | 112.8 | 177 | 0.839 | –
5 | CC(O)Cc1nsc(Nc2ccc(F)cc2)n1 (configuration not stated) | – | – | 316 | 3.4 (≈ 861 µg/mL) | – | 0.32 | 88 | 2.5 | –
6 | Cc1ccc(Cl)cc1Nc1nc(CC(C)O)ns1 (configuration not stated) | – | – | – | 0.445 (≈ 126 µg/mL) | – | 0.56 | 88 | 3.02 | –
7 | CC(Cc1nsc(NC2CC2)n1)NC1CC(C)(C)NC(C)(C)C1 (configuration not stated) | 6.8 | 5.4 | 3.19 ×10³ No_unit | 310 (≈ 105000 µg/mL) | 27.6 | 655.5 | 86 | 0.0828 | –
8 | CSc1cccc(Nc2nc(CC(C)NC3CC(C)(C)NC(C)(C)C3)ns2)c1 (configuration not stated) | 18.2 | 10.1 | 2.92 ×10⁴ No_unit | 12 (≈ 5040 µg/mL) | 22.8 | 92.9 | 117 | 0.643 | –
9 | COc1ccc(Nc2nc(CC(C)O)ns2)cc1 (configuration not stated) | – | – | 205 | 3.04 (≈ 807 µg/mL) | – | 0.58 | 108 | 2.31 | –
10 | Cc1ccc(Nc2nc(CC(C)O)ns2)cc1 (configuration not stated) | – | – | 445 | 2.19 (≈ 546 µg/mL) | – | 0.31 | 85 | 2.65 | –
11 | Cc1cc(Nc2nc(CC(C)O)ns2)no1 (configuration not stated) | – | – | 45 | – | – | 0.18 | 109 | 1.65 | –
12 | Cc1cc(Nc2nc(CC(C)NC3CC(C)(C)NC(C)(C)C3)ns2)no1 (configuration not stated) | 3.7 | 3.4 | – | 14.1 (≈ 5340 µg/mL) | 31.7 | 258.6 | 108 | -0.426 | –
13 | CC(Cc1nsc(Nc2ccc(F)cc2)n1)NC1CC(C)(C)NC(C)(C)C1 (configuration not stated) | 18.6 | 8.7 | 5.06 ×10⁴ No_unit | 18.2 (≈ 7130 µg/mL) | 16.3 | 158 | 112 | 0.881 | –
14 | Cc1ccc(Nc2nc(CC(C)NC3CC(C)(C)NC(C)(C)C3)ns2)cc1Cl (configuration not stated) | 39.5 | 13.5 | 7.31 ×10⁴ No_unit | 5.57 (≈ 2350 µg/mL) | 20.6 | 20.6 | 214 | 1.04 | 0.0031
15 | Cc1ccc(Nc2nc(CC(C)NC3CC(C)(C)NC(C)(C)C3)ns2)cc1 (configuration not stated) | 22.8 | 12.2 | 4.44 ×10⁴ No_unit | 8.37 (≈ 3240 µg/mL) | 26.3 | 89.3 | 128 | 0.82 | –
16 | CC(Cc1nsc(Nc2ccc(Br)cc2)n1)NC1CC(C)(C)NC(C)(C)C1 (configuration not stated) | 9.5 | 6.5 | 1.36 ×10⁴ No_unit | 3.49 (≈ 1580 µg/mL) | 25.8 | 85 | 82 | 0.31 | –
17 | Cc1ccc(Nc2nc(CC(C)O)ns2)cc1Cl (configuration not stated) | – | – | 1.038 ×10³ No_unit | 0.483 (≈ 137 µg/mL) | – | 1.68 | 87 | 3.02 | –
18 | CC(O)Cc1nsc(Nc2ccc(Cl)c(Cl)c2)n1 (configuration not stated) | – | – | 610 | – | – | 0.17 | 51 | 2.79 | –
19 | CC(O)Cc1nsc(Nc2ccc(F)c(Cl)c2)n1 (configuration not stated) | – | – | 226 | – | – | 0.16 | 75 | 2.35 | –
20 | CC(O)Cc1nsc(Nc2ccc(Cl)cc2)n1 (configuration not stated) | – | – | 380 | 0.484 (≈ 130 µg/mL) | – | 0.46 | 89 | 2.58 | –
21 | CC(Cc1nsc(Nc2ccc(F)c(Cl)c2)n1)NC1CC(C)(C)NC(C)(C)C1 (configuration not stated) | 30.9 | 13.9 | 3.25 ×10⁴ No_unit | 9.24 (≈ 3940 µg/mL) | 25.4 | 42 | 189 | 0.699 | –
